This is an account of results in ChEMBL document CHEMBL1123751, “Synthesis and biological activity of unsaturated carboacyclic purine nucleoside analogues” (J Med Chem, 1987).

Converted amounts (≈) assume the structure as drawn.

For experiment [1], the system named is Vero. Description: Minimum inhibitory concentration of cytopathogenic-induced effect was determined against Herpes simplex virus (HSV) -2 in vero cell monolayer culture. The conditions noted are these: Chlorocebus sabaeus. The experiment is classed as functional.
The subject of experiment [2] is Vero. Description: Inhibition effect was determined against Herpes simplex virus (HSV) -1 in vero cell monolayer culture. The format is functional, Chlorocebus sabaeus.
In experiment [3] the test system is Human alphaherpesvirus 2. Nature of the experiment: Virus rating is measurement of degree of inhibition of virus-induced cytopathogenic effects and the degree of cytotoxicity produced by the test compound for Herpes simplex virus (HSV) -2. The format is functional. The gist of the method: (§1)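 Virus rating as defined by Southern Research Institute: a selective antiviral score that combines the degree of inhibition of virus-induced cytopathogenic effect with the degree of cytotoxicity from the test compound, determined by a modification of a published method.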
On the technique in general: Cytopathic effects are the visible damage that an infection or toxin causes in cultured cells.

The test system of experiment [4] is Vero. Nature of the experiment: Inhibition of cytopathogenic effect was determined against Herpes simplex virus (HSV) -2 in vero cell monolayer culture. The experiment is classed as functional. The conditions noted are these: Chlorocebus sabaeus.
A short description of experiment [5]: Virus rating is measurement of degree of inhibition of virus-induced cytopathogenic effects and the degree of cytotoxicity produced by the test compound for influenza type A2. The format is functional.
The test system of experiment [6] is Human alphaherpesvirus 2. Description: Evaluated virus rating for Herpes simplex virus (HSV) -2. The format is functional. The gist of the method:
as §1

In turn, `Nc1nc(O)c2ncn(CC=C(CO)CO)c2n1` showed an MIC50 in experiment [1] of 65.6 µg/mL (≈ 261 µM). Further, in experiment [2], the ID90 was 25 µM. Also, in experiment [3], the Virus rating is 1.5.

For `Nc1ncnc2c1ncn2CC=C(CO)CO`, the MIC50 in experiment [4] came to 939 µg/mL (≈ 3990 µM). Also, the Virus rating was 0.3 in experiment [5] and 0.6 in experiment [6].

In turn, `Nc1nc2c(ncn2COCCO)c(=O)[nH]1` [ACYCLOVIR] returned an MIC50 in experiment [4] of 4.3 µg/mL (≈ 19.1 µM). The compound further came in with a Virus rating in experiment [3] of 5.1.

Take `NC(=O)c1ncn([C@@H]2O[C@H](CO)[C@@H](O)[C@H]2O)n1` [RIBAVIRIN]: the Virus rating in experiment [5] stood at 2.8.

Turning to `Nc1ncnc2c1ncn2[C@@H]1O[C@H](CO)[C@@H](O)[C@@H]1O` [VIDARABINE], the MIC50 in experiment [4] came to 26.8 µg/mL (≈ 100 µM). The Virus rating in experiment [3] came to 1.2.
